Scp-1 inhibitor: inhibitors of human Scp-1 phosphatase; AID 493091; Q9GZU7; 340,000 tested, 0.88% active; Recombinant Scp1, phosphopeptide, malachite green phosphate absorbance; inhibition, % at 20 µM;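 active = inhibition above about 50% at 20 µM, limit read from the data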
Target sequence (Q9GZU7 76-261 limits assumed): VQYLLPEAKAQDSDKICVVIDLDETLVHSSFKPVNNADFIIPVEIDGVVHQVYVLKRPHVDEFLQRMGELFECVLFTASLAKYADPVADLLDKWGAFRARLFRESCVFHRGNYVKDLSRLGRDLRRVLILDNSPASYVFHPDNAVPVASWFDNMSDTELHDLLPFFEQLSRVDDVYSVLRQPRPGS
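Test system: SCP-1 catalytic domain; Buffer or medium: Acidic Tris acetate buffer with magnesium and detergent; Also added: Phosphorylated 17-residue peptide substrate; Compound: single 20 µM dose, 1% DMSO; Schedule: enzyme reaction 45 min at room temperature, colour 5 min, stabilisation 30 min; Signal: Phosphate-binding colour reagent, absorbance read at 630 nm.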
STEP block: STEP (human) phosphatase inhibition; P54829; recombinant STEP, OMFP fluorogenic substrate, fluorescence; inhibition, % at 20 µM; 360,000 tested, 0.25% active; AID 588621;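 active = inhibition at 20 µM, scaled per plate between control wells, above about 37%, limit read from the data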
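System: STEP (striatal-enriched tyrosine phosphatase) enzyme, cell-free; medium: Bis-Tris pH 6.0 buffer with DTT, detergent; dosing: 20 µM, 1% DMSO; times: reaction 20 min, ambient temperature; detection: fluorescence, 480/540 nm; read-out basis: normalized % inhibition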
DNMT1 inh: inhibitors of human DNMT1. P26358. DNMT1 molecular beacon, Hinp1I cleavage, fluorescence. inhibition (reported as % activation of signal), % at 10 µM. 360,000 tested, 0.83% active. AID 588458; in the data active = inhibition above about 50%
SUMO1 PPI mod: alters human SUMO1 binding to SIM partners; SUMO1 binding to a labelled peptide, TR-FRET, 1 h; inhibition, % at 20 µM; 360,000 tested, 0.33% active; AID 602429; in the data active = inhibition above about 37%
Target sequence (P63165 whole entry, looked up): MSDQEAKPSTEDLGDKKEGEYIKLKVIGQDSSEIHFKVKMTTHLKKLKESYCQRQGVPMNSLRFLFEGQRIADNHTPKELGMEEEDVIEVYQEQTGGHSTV
LMPTP block: LMPTP (human) inhibition | P24666 | recombinant LMPTP-A, OMFP fluorogenic substrate, fluorescence intensity | inhibition, % at 20 µM | 360,000 tested, 0.22% active | AID 651560;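 active = compounds that cut the enzyme signal by at least half of the control window in the single-dose screen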
Target sequence (P24666 whole entry, looked up): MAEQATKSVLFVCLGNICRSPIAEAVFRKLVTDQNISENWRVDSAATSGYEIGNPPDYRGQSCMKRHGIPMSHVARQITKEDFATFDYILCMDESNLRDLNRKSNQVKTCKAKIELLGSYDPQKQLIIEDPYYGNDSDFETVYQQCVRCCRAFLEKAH
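Test system – LMPTP-A phosphatase enzyme · Quantity – 0.625 nM LMPTP-A final · Reagent – OMFP substrate, 400 µM final · Dosing – one test concentration per compound, 20 µM, with 3% DMSO overall · Timing – 50 min enzyme reaction at room temperature, protected from light · Detection – fluorescence intensity · Controls – substrate-only low control, DMSO enzyme-plus-substrate high control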
Scp-1 conf: Scp-1 (human) inhibition, single-dose confirmed; shares compounds with Scp-1 inhibitor; recombinant SCP-1 catalytic domain, phosphate release, malachite green absorbance; inhibition, % at 20 µM; 2,500 tested, 61% active
MG interference: counter-screen for Scp-1 inhibitors: colorimetric interference | AID 540313 | shares compounds with Scp-1 inhibitor | Colorimetric interference counterscreen, malachite green absorbance 630 nm | apparent inhibition (interference), % at 20 µM | 2,500 tested, under 10 active;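 note: compounds added after enzyme reaction finished so only phosphate colour detection is probed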
Scp1 DSF: binds human Scp-1, shifting its melting temperature | shares compounds with Scp-1 inhibitor | Recombinant SCP1, Sypro Orange thermal shift Tm | thermal shift relative to vanadate control, % at 40 µM | 1,500 tested, 25% active;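 active = substances whose mean melting-temperature shift, as a percentage of the reference inhibitor's shift, reaches about 5.3%, limit read from the data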
DNMT1 inh conf: DNMT1 inhibition confirmation, single concentration. DNMT1 molecular beacon HinP1I cleavage, fluorescence. inhibition, % at 10 µM. 2,300 tested, 8% active. shares compounds with DNMT1 inh. AID 602385;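 active = average inhibition of at least 30% in the single-concentration confirmation test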
Beacon interf: beacon fluorescence artifact counter-screen | activation (fluorescence interference), % at 10 µM | shares compounds with DNMT1 inh | 2,300 tested, 1% active | DNMT1 molecular beacon spectral interference counterscreen, fluorescence 485/520 | AID 602387;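 active = activation of at least 30% at 10 µM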;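 note: DNMT1 catalytic domain with a HinP1I cleavage step and a FAM/dabcyl DNA beacon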
Each line names hits and unclear results; the compound was inactive in the other large screens (follow-up assays come after a bar, where shown). Compounds with a hit are over-represented: about 1.7% of the library has one in this group of screens.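 Rule for the calls, unless noted: active = inhibition of at least 30% at 20 µM; inactive = the rest.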

O=C(N/N=C/C=C\c1ccccc1[N+](=O)[O-])c1cc(-c2ccc3ccccc3c2)n[nH]1	Scp-1 inhibitor 96, DNMT1 inh 68 | Scp-1 conf 86 | MG interference inactive | Scp1 DSF inactive | DNMT1 inh conf inactive | Beacon interf inactive
O=C(N/N=C/c1ccc(-c2ccccc2C(=O)O)o1)c1cccs1	Scp-1 inhibitor 52, DNMT1 inh 63 | Scp-1 conf 71 | MG interference inactive | Scp1 DSF 6.5 | DNMT1 inh conf inactive | Beacon interf inactive
CCc1ccc(N=C2NC(=O)/C(=C/c3cc(OC)c(OC)c(OC)c3)S2)cc1	none
c1ccc(-c2cc(-c3nn4c(-c5ccco5)nnc4s3)c3ccccc3n2)cc1	Scp-1 inhibitor 92, DNMT1 inh 55 | Scp-1 conf 43 | MG interference inactive | Scp1 DSF 7.3 | DNMT1 inh conf inactive | Beacon interf inactive
CC(CS(=O)(=O)c1ccc2c(c1)NC(=O)CS2)C(=O)NCc1ccccc1Cl (stereo unspecified)	Scp-1 inhibitor 76, DNMT1 inh 93, SUMO1 PPI mod 90 | Scp-1 conf 81 | MG interference inactive | Scp1 DSF inactive | DNMT1 inh conf inactive | Beacon interf inactive
O=C(CC[C@H]1O[C@@H](n2ccc(=O)[nH]c2=O)[C@H](O)[C@@H]1O)NCc1ccccc1	none (no result: Scp-1 inhibitor)
CCOC(=O)C(Cc1ccnc2ccccc12)=NO	none
C[C@@H]1CN([C@H](C)CO)C(=O)CCCn2cc(nn2)CO[C@H]1CN(C)C(=O)Cc1ccccc1	none (no result: Scp-1 inhibitor)
Cc1ccc(S(=O)(=O)NCCC(=O)NNC(=O)c2ccccc2Cl)cc1C	none
N#Cc1c(NC(=O)c2ccco2)sc2c1CCC2	Scp-1 inhibitor 63, DNMT1 inh 54 | Scp-1 conf 56 | MG interference inactive | Scp1 DSF inactive | DNMT1 inh conf inactive | Beacon interf inactive
O=C(O)C1CC(c2ccc(F)cc2)=NO1 (stereo unspecified)	Scp-1 inhibitor 52, DNMT1 inh 86 | Scp-1 conf 34 | MG interference inactive | Scp1 DSF inactive | DNMT1 inh conf inactive | Beacon interf inactive
Cc1ccc(N=Nc2ccc(O)c(/C=N\NC(=O)c3ccc(N)cc3)c2)cc1C	Scp-1 inhibitor 95, DNMT1 inh 81 | Scp-1 conf 74 | MG interference inactive | Scp1 DSF inactive | DNMT1 inh conf inactive | Beacon interf inactive
O=C(CSc1ccsc1[N+](=O)[O-])Nc1cccc(F)c1	Scp-1 inhibitor 75, DNMT1 inh 96 | Scp-1 conf 59 | MG interference inactive | Scp1 DSF 9.1 | DNMT1 inh conf inactive | Beacon interf inactive
NS(=O)(=O)c1ccc(NC(=O)/C=C/c2ccco2)cc1	Scp-1 inhibitor 68, DNMT1 inh 62 | Scp-1 conf 64 | MG interference inactive | Scp1 DSF inactive | DNMT1 inh conf inactive | Beacon interf inactive
CCOC(=O)c1ccc2ncc(C(=O)OCC)c(NCCN(C)C)c2c1	none
O=C1NC(=Nc2ccc(Cl)cc2)/C(=C/c2ccco2)S1	Scp-1 inhibitor 93, STEP block 61, DNMT1 inh 77 | Scp-1 conf 80 | MG interference inactive | Scp1 DSF 7.8 | DNMT1 inh conf inactive | Beacon interf inactive
COc1ccc(NC(=O)/C(C#N)=C/c2ccc(Br)o2)cc1	Scp-1 inhibitor 77, DNMT1 inh 99 | Scp-1 conf 56 | MG interference inactive | Scp1 DSF 5.5 | DNMT1 inh conf inactive | Beacon interf inactive
